According to ChEMBL document CHEMBL1152538, “Synthesis and biological evaluation of asymmetric gramicidin S analogues containing modified D-phenylalanine residues” (Bioorg Med Chem, 2009):
≈ marks a conversion by molar mass, not a printed value. *1 amine or outer side, *2 acyl side, *3 side chain or, on linkers, in order; H or OH if unused. Where a SMILES comes first, the peptide text is derived from it. [ ]: non-standard residue; d: D form. The star is where a group is joined. X2 = C[N+](C)(C)c1ccc(C[C@H](N[*:1])C(=O)[*:2])cc1; Diphenylacetyl = O=C(C(c1ccccc1)c1ccccc1)*; Phe(4-NH2) = Nc1ccc(C[C@H](N)C(=O)O)cc1; X1 = O=C(C1C2CC3CC(C2)CC1C3)*; Orn = NCCC[C@H](N)C(=O)O; PhAc = O=C(Cc1ccccc1)*; Piv = CC(C)(C)C(=O)*

Experiments:
[1] = test system: Staphylococcus aureus; experiment: Antibacterial activity against Staphylococcus aureus 7323 after 24 to 96 hrs by well microplate assay; assay type: functional
Outline: (§1)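 Strains were kept at -70 °C, grown at 30 °C on sheep-blood Columbia agar, and suspended in saline to OD595 0.1, then diluted 10×. Inoculum was added at 2 µL per 100 µL Nutrient Broth with yeast extract (2 g/400 mL). Peptide stocks were 4 g/L in ethanol, diluted to 1000 mg/L in water, then twofold in broth (64–1 mg/L). Plates were held at 30 °C for 24–96 h. MIC was the lowest concentration inhibiting growth.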

[2] = test system: Staphylococcus aureus; experiment: Antibacterial activity against Staphylococcus aureus 7388 after 24 to 96 hrs by well microplate assay; assay type: functional; outline: as §1
[3] = test system: Enterococcus faecalis; experiment: Antibacterial activity against Enterococcus faecalis 1131 after 24 to 96 hrs by well microplate assay; assay type: functional; outline: as §1
[4] = test system: Escherichia coli; experiment: Antibacterial activity against Escherichia coli ATCC 25922 after 24 to 96 hrs by well microplate assay; assay type: functional; outline: as §1
[5] = test system: Pseudomonas aeruginosa; experiment: Antibacterial activity against Pseudomonas aeruginosa AK1 after 24 to 96 hrs by well microplate assay; assay type: functional; outline: as §1
[6] = test system: Pseudomonas aeruginosa; experiment: Antibacterial activity against Pseudomonas aeruginosa ATCC 19582 after 24 to 96 hrs by well microplate assay; assay type: functional; outline: as §1
[7] = test system: Streptococcus mitis; experiment: Antibacterial activity against Streptococcus mitis BMS after 24 to 96 hrs by well microplate assay; assay type: functional; outline: as §1
[8] = test system: Streptococcus mitis; experiment: Antibacterial activity against Streptococcus mitis ATCC 33399 after 24 to 96 hrs by well microplate assay; assay type: functional; outline: as §1
[9] = Cytotoxicity against human erythrocytes assessed as hemolysis at 25 uM after 4 hrs by twofold dilution assay; assay type: cell-based, Erythrocyte; conditions: read-out: Activity
[10] = test system: coagulase-negative Staphylococcus; experiment: Antibacterial activity against coagulase-negative Staphylococcus CNS 5277 after 24 to 96 hrs by well microplate assay
[11] = test system: coagulase-negative Staphylococcus; experiment: Antibacterial activity against coagulase-negative Staphylococcus CNS 5115 after 24 to 96 hrs by well microplate assay
[12] = test system: coagulase-negative Staphylococcus; experiment: Antibacterial activity against coagulase-negative Staphylococcus CNS 7368 after 24 to 96 hrs by well microplate assay
[13] = Cytotoxicity against human erythrocytes assessed as hemolysis after 4 hrs by twofold dilution assay; assay type: cell-based; conditions: Erythrocyte
Outline: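 Heparinised blood was spun at 1000g and 10 °C, and erythrocytes were washed three times in 0.85% saline and diluted to 1/25 packed volume. Peptide stocks were 1.5 mM in 30% DMSO/0.5 mM saline, sonicated if suspended, and twofold serially diluted in saline in triplicate rows. 1% Triton-X served as the lysis reference. Cells were incubated at 37 °C for 4 h and centrifuged, and the supernatant was read at A405 for % hemolysis.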

[14] = Cytotoxicity against human erythrocytes assessed as hemolysis at 1.5 mM after 4 hrs by twofold dilution assay; assay type: cell-based; conditions: erythrocyte, 1500 µM
[15] = Cytotoxicity against human erythrocytes assessed as hemolysis at 12 uM after 4 hrs by twofold dilution assay; assay type: cell-based, Erythrocyte; conditions: read-out: Activity
Outline: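 Freshly drawn heparinised blood was spun at 1000g and 10 °C. The erythrocytes were washed three times in 0.85% saline and diluted to 1/25 packed cell volume. Peptide stock was 1.5 mM in 30% DMSO/saline, sonicated if needed, and serially twofold diluted in saline across 10 wells, with 1% Triton-X as reference. Plates were held at 37 °C for 4 h, then centrifuged, and hemolysis percentage was read from supernatant A405.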

Row | SMILES | MIC [1] [µg/mL] | MIC [2] [µg/mL] | MIC [3] [µg/mL] | MIC [4] [µg/mL] | MIC [5] [µg/mL] | MIC [6] [µg/mL] | MIC [7] [µg/mL] | MIC [8] [µg/mL] | MIC [10] [µg/mL] | MIC [11] [µg/mL] | MIC [12] [µg/mL] | hemolysis at 4 h, 25 µM [9] [%] | EC50 [13] [µM] | Activity [14] | hemolysis at 4 h, 12 µM [15] [%]
1 | CC(C)C[C@@H]1NC(=O)[C@H](CCCN)NC(=O)[C@H](C(C)C)NC(=O)[C@@H]2CCCN2C(=O)[C@H](Cc2ccccc2)NC(=O)[C@H](CC(C)C)NC(=O)[C@H](CCCN)NC(=O)[C@H](C(C)C)NC(=O)[C@@H]2CCCN2C(=O)[C@H](Cc2ccc(NC(=O)C3C4CC5CC(C4)CC3C5)cc2)NC1=O (some centres not stated) (cyclo(FPV[Orn]L[Phe(4-NH2)](X1)PV[Orn]L)) | 8 (≈ 6.07 µM) | 8 (≈ 6.07 µM) | 64 (≈ 48.5 µM) | > 64 | > 64 | > 64 | 8 (≈ 6.07 µM) | 16 (≈ 12.1 µM) | 16 (≈ 12.1 µM) | 8 (≈ 6.07 µM) | 8 (≈ 6.07 µM) |  |  | Non-toxic | 
2 | CC(C)C[C@@H]1NC(=O)[C@H](CCCN)NC(=O)[C@H](C(C)C)NC(=O)[C@@H]2CCCN2C(=O)[C@@H](Cc2ccccc2)NC(=O)[C@H](CC(C)C)NC(=O)[C@H](CCCN)NC(=O)[C@H](C(C)C)NC(=O)[C@@H]2CCCN2C(=O)[C@@H](Cc2ccccc2)NC1=O [GRAMICIDIN S] (cyclo(L[dF]PV[Orn]L[dF]PV[Orn])) | 8 (≈ 7.01 µM) | 8 (≈ 7.01 µM) | 16 (≈ 14 µM) | 32 (≈ 28 µM) | 64 (≈ 56.1 µM) | 8 (≈ 7.01 µM) | 8 (≈ 7.01 µM) | 4 (≈ 3.5 µM) | 16 (≈ 14 µM) | 16 (≈ 14 µM) | 8 (≈ 7.01 µM) |  | 11.7 |  | 50
3 | CC(C)C[C@@H]1NC(=O)[C@H](CCCN)NC(=O)[C@H](C(C)C)NC(=O)[C@@H]2CCCN2C(=O)[C@H](Cc2ccccc2)NC(=O)[C@H](CC(C)C)NC(=O)[C@H](CCCN)NC(=O)[C@H](C(C)C)NC(=O)[C@@H]2CCCN2C(=O)[C@H](Cc2ccc(N)cc2)NC1=O (cyclo(FPV[Orn]L[Phe(4-NH2)]PV[Orn]L)) | 32 (≈ 27.7 µM) | 16 (≈ 13.8 µM) | 64 (≈ 55.3 µM) | 64 (≈ 55.3 µM) | > 64 | > 64 | 8 (≈ 6.92 µM) | 32 (≈ 27.7 µM) | 16 (≈ 13.8 µM) | 32 (≈ 27.7 µM) | 16 (≈ 13.8 µM) |  |  |  | 
4 | CC(=O)Nc1ccc(C[C@@H]2NC(=O)[C@H](CC(C)C)NC(=O)[C@H](CCCN)NC(=O)[C@H](C(C)C)NC(=O)[C@@H]3CCCN3C(=O)[C@H](Cc3ccccc3)NC(=O)[C@H](CC(C)C)NC(=O)[C@H](CCCN)NC(=O)[C@H](C(C)C)NC(=O)[C@@H]3CCCN3C2=O)cc1 (cyclo(FPV[Orn]L[Phe(4-NH2)](Ac)PV[Orn]L)) | 64 (≈ 53.4 µM) | 16 (≈ 13.3 µM) | 64 (≈ 53.4 µM) | 64 (≈ 53.4 µM) | > 64 | > 64 | 8 (≈ 6.67 µM) | 16 (≈ 13.3 µM) | 16 (≈ 13.3 µM) | 32 (≈ 26.7 µM) | 32 (≈ 26.7 µM) |  |  | Non-toxic | 

Now from value to compound, other results behind:

Row | MIC [1] [µg/mL] | MIC [2] [µg/mL] | MIC [3] [µg/mL] | MIC [4] [µg/mL] | MIC [5] [µg/mL] | MIC [6] [µg/mL] | MIC [7] [µg/mL] | MIC [8] [µg/mL] | MIC [10] [µg/mL] | MIC [11] [µg/mL] | MIC [12] [µg/mL] | SMILES | hemolysis at 4 h, 25 µM [9] [%] | EC50 [13] [µM] | Activity [14] | hemolysis at 4 h, 12 µM [15] [%]
5 | 8 (≈ 6.45 µM) | 8 (≈ 6.45 µM) | 16 (≈ 12.9 µM) | 32 (≈ 25.8 µM) | 64 (≈ 51.6 µM) | 64 (≈ 51.6 µM) | 4 (≈ 3.22 µM) | 4 (≈ 3.22 µM) | 8 (≈ 6.45 µM) | 8 (≈ 6.45 µM) | 8 (≈ 6.45 µM) | CC(C)C[C@@H]1NC(=O)[C@H](CCCN)NC(=O)[C@H](C(C)C)NC(=O)[C@@H]2CCCN2C(=O)[C@H](Cc2ccccc2)NC(=O)[C@H](CC(C)C)NC(=O)[C@H](CCCN)NC(=O)[C@H](C(C)C)NC(=O)[C@@H]2CCCN2C(=O)[C@H](Cc2ccc(NC(=O)C(C)(C)C)cc2)NC1=O (cyclo(FPV[Orn]L[Phe(4-NH2)](Piv)PV[Orn]L)) | 50 |  |  | 
6 | 64 | 32 | > 64 | 64 | > 64 | > 64 | 8 | 8 | 16 | 16 | 32 | CC(C)C[C@@H]1NC(=O)[C@H](CCCN)NC(=O)[C@H](C(C)C)NC(=O)[C@@H]2CCCN2C(=O)[C@H](Cc2ccccc2)NC(=O)[C@H](CC(C)C)NC(=O)[C@H](CCCN)NC(=O)[C@H](C(C)C)NC(=O)[C@@H]2CCCN2C(=O)[C@H](Cc2ccc([N+](C)(C)C)cc2)NC1=O.[I-] (cyclo(FPV[Orn]L[X2]PV[Orn]L)) |  | 134 | Non-toxic | 
7 | 8 (≈ 6.28 µM) | 16 (≈ 12.6 µM) | 32 (≈ 25.1 µM) | 32 (≈ 25.1 µM) | > 64 | > 64 | 8 (≈ 6.28 µM) | 16 (≈ 12.6 µM) | 8 (≈ 6.28 µM) | 8 (≈ 6.28 µM) | 8 (≈ 6.28 µM) | CC(C)C[C@@H]1NC(=O)[C@H](CCCN)NC(=O)[C@H](C(C)C)NC(=O)[C@@H]2CCCN2C(=O)[C@H](Cc2ccccc2)NC(=O)[C@H](CC(C)C)NC(=O)[C@H](CCCN)NC(=O)[C@H](C(C)C)NC(=O)[C@@H]2CCCN2C(=O)[C@H](Cc2ccc(NC(=O)Cc3ccccc3)cc2)NC1=O (cyclo(FPV[Orn]L[Phe(4-NH2)](PhAc)PV[Orn]L)) |  | 9.35 | Non-toxic | 
8 | 16 (≈ 11.8 µM) | 32 (≈ 23.7 µM) | 16 (≈ 11.8 µM) | > 64 | > 64 | > 64 | 16 (≈ 11.8 µM) | > 64 | 64 (≈ 47.4 µM) | > 64 | 8 (≈ 5.92 µM) | CC(C)C[C@@H]1NC(=O)[C@H](CCCN)NC(=O)[C@H](C(C)C)NC(=O)[C@@H]2CCCN2C(=O)[C@H](Cc2ccccc2)NC(=O)[C@H](CC(C)C)NC(=O)[C@H](CCCN)NC(=O)[C@H](C(C)C)NC(=O)[C@@H]2CCCN2C(=O)[C@H](Cc2ccc(NC(=O)C(c3ccccc3)c3ccccc3)cc2)NC1=O (cyclo(FPV[Orn]L[Phe(4-NH2)](Diphenylacetyl)PV[Orn]L)) |  |  |  | 
